In ChEMBL document CHEMBL2429791, “Preparation of asymmetric urea derivatives that target prostate-specific membrane antigen for SPECT imaging” (J Med Chem, 2013):

Tests used:
Type in all cases: ADME, organism-based
Liver [1] = test: Biodistribution in liver of C.B.-17/Icr […] Jcl mouse xenografted with human LNCAP and PC3 cells at 25.9 MBq, iv after 30 mins; settings: in vivo, 0.5 h
Summary of the method: (§1)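 ¹²⁵I-labelled tracer given iv by tail vein to mice (22–24 g) bearing LNCaP (left shoulder) and PC-3 (right shoulder) xenografts of about 5–10 mm, grown from 1–5 × 10⁶ cells in 1:1 Matrigel. n=4 per time point; decapitated at 2 min, 30 min, 1, 3, 6 h. Tissues weighed and counted; uptake as %ID/g, mean ± SD.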

Kidney [2] = test: Biodistribution in kidney of C.B.-17/Icr […] Jcl mouse xenografted with human LNCAP and PC3 cells at 25.9 MBq, iv after 2 mins; settings: in vivo; summary of the method: as §1
Liver [3] = test: Drug excretion in C.B.-17/Icr […] Jcl mouse liver xenografted with human LNCAP and PC3 cells at 25.9 MBq, iv; settings: in vivo
Lung = test: Biodistribution in lung of C.B.-17/Icr +/+ Jcl mouse xenografted with human LNCAP and PC3 cells at 25.9 MBq, iv after 30 mins; settings: in vivo, 0.5 h
Summary of the method: (§2)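 Radioiodinated (¹²⁵I) tracer given by tail-vein injection to mice bearing LNCaP (left shoulder) and PC-3 (right shoulder) xenografts, 22–24 g, grown to about 5–10 mm. Groups of n=4 were decapitated at 2 min, 30 min, 1 h, 3 h or 6 h. Tissues were weighed and counted, and uptake was expressed as %ID/g (mean ± SD).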

Nucleic Acid [4] = test: Ratio of drug level in human LNCAP cells xenografted in C.B.-17/Icr +/+ Jcl mouse to muscle of C.B.-17/Icr +/+ Jcl mouse xenografted with human LNCAP and PC3 cells at 25.9 MBq, iv after 1 hr; settings: in vivo
Summary of the method: (§3)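 Tumor-to-blood and tumor-to-muscle ratios were calculated from %ID/g values in ¹²⁵I-tracer biodistribution in LNCaP/PC-3 xenografted mice. Tail-vein dosing, n=4 per time point, sacrifice at 2 min, 30 min, 1, 3 or 6 h.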

Thyroid gland [5] = test: Biodistribution in thyroid of C.B.-17/Icr +/+ Jcl mouse xenografted with human LNCAP and PC3 cells at 25.9 MBq, iv after 30 mins; settings: in vivo, 0.5 h; summary of the method: as §2
Thyroid gland [6] = test: Biodistribution in thyroid of C.B.-17/Icr +/+ Jcl mouse xenografted with human LNCAP and PC3 cells at 25.9 MBq, iv after 3 hrs; settings: in vivo; summary of the method: as §2
Spleen [7] = test: Biodistribution in spleen of C.B.-17/Icr scid/scid Jcl mouse xenografted with human LNCAP and PC3 cells at 25.9 MBq, iv after 30 mins; settings: in vivo, 0.5 h
LNCaP [8] = test: Biodistribution in LNCAP cells in C.B.-17/Icr +/+ Jcl mouse xenografted with human LNCAP and PC3 cells at 25.9 MBq, iv after 1 hr; settings: in vivo; summary of the method: as §1
LNCaP [9] = test: Biodistribution in LNCAP cells in C.B.-17/Icr +/+ Jcl mouse xenografted with human LNCAP and PC3 cells at 25.9 MBq, iv after 2 mins; settings: in vivo; summary of the method: as §1
Blood [10] = test: Biodistribution in blood of C.B.-17/Icr +/+ Jcl mouse xenografted with human LNCAP and PC3 cells at 25.9 MBq, iv after 6 hrs; settings: in vivo; summary of the method: as §1
LNCaP [11] = test: Biodistribution in LNCAP cells in C.B.-17/Icr +/+ Jcl mouse xenografted with human LNCAP and PC3 cells at 25.9 MBq, iv after 30 mins; settings: in vivo, 0.5 h; summary of the method: as §1
Spleen [12] = test: Biodistribution in spleen of C.B.-17/Icr +/+ Jcl mouse xenografted with human LNCAP and PC3 cells at 25.9 MBq, iv after 30 mins; settings: in vivo, 0.5 h; summary of the method: as §2
Kidney [13] = test: Biodistribution in kidney of C.B.-17/Icr +/+ Jcl mouse xenografted with human LNCAP and PC3 cells at 25.9 MBq, iv after 30 mins; settings: in vivo, 0.5 h; summary of the method: as §1
Intestine [14] = test: Biodistribution in intestine of C.B.-17/Icr […] Jcl mouse xenografted with human LNCAP and PC3 cells at 25.9 MBq, iv after 6 hrs; settings: in vivo; summary of the method: as §1
Heart [15] = test: Biodistribution in heart of C.B.-17/Icr +/+ Jcl mouse xenografted with human LNCAP and PC3 cells at 25.9 MBq, iv after 6 hrs; settings: in vivo; summary of the method: as §1
PC-3 = test: Biodistribution in PC3 cells in C.B.-17/Icr +/+ Jcl mouse xenografted with human LNCAP and PC3 cells at 25.9 MBq, iv after 1 hr; settings: in vivo; summary of the method: as §1
LNCaP [16] = test: Biodistribution in LNCAP cells in C.B.-17/Icr +/+ Jcl mouse xenografted with human LNCAP and PC3 cells at 25.9 MBq, iv after 3 hrs; settings: in vivo; summary of the method: as §1
Heart [17] = test: Biodistribution in heart of C.B.-17/Icr +/+ Jcl mouse xenografted with human LNCAP and PC3 cells at 25.9 MBq, iv after 3 hrs; settings: in vivo; summary of the method: as §1
Nucleic Acid [18] = test: Ratio of drug level in human LNCAP cells xenografted in C.B.-17/Icr +/+ Jcl mouse to muscle of C.B.-17/Icr +/+ Jcl mouse xenografted with human LNCAP and PC3 cells at 25.9 MBq, iv after 30 mins; settings: in vivo, 0.5 h; summary of the method: as §3
Stomach = test: Biodistribution in stomach of C.B.-17/Icr +/+ Jcl mouse xenografted with human LNCAP and PC3 cells at 25.9 MBq, iv after 6 hrs; settings: in vivo; summary of the method: as §2
Liver [19] = test: Biodistribution in liver of C.B.-17/Icr […] Jcl mouse xenografted with human LNCAP and PC3 cells at 25.9 MBq, iv after 6 hrs; settings: in vivo; summary of the method: as §1
Intestine [20] = test: Biodistribution in intestine of C.B.-17/Icr +/+ Jcl mouse xenografted with human LNCAP and PC3 cells at 25.9 MBq, iv after 1 hr; settings: in vivo; summary of the method: as §1
Nucleic Acid [21] = test: Ratio of drug level in human PC3 cells xenografted in C.B.-17/Icr +/+ Jcl mouse to muscle of C.B.-17/Icr +/+ Jcl mouse xenografted with human LNCAP and PC3 cells at 25.9 MBq, iv after 30 mins; settings: in vivo, 0.5 h
Summary of the method: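 Mice (22–24 g) carried PC-3 (right shoulder) and LNCaP (left shoulder) tumors, raised by injecting 1–5 × 10⁶ cells in 1:1 PBS/Matrigel and used at about 5–10 mm diameter. [¹²⁵I]-tracer was given via the tail vein, n=4 per time point, and mice were decapitated at 2 min, 30 min, 1, 3 or 6 h. Tissues were weighed and γ-counted as %ID/g. Tumor/blood and tumor/muscle ratios were taken from %ID/g, mean ± SD.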

Muscle tissue = test: Biodistribution in muscle of C.B.-17/Icr +/+ Jcl mouse xenografted with human LNCAP and PC3 cells at 25.9 MBq, iv after 2 mins; settings: in vivo; summary of the method: as §2
Blood [22] = test: Biodistribution in blood of C.B.-17/Icr scid/scid Jcl mouse xenografted with human LNCAP and PC3 cells at 25.9 MBq, iv after 30 mins; settings: in vivo, 0.5 h
Spleen [23] = test: Biodistribution in spleen of C.B.-17/Icr +/+ Jcl mouse xenografted with human LNCAP and PC3 cells at 25.9 MBq, iv after 3 hrs; settings: in vivo; summary of the method: as §2

- Drug uptake (Liver [1]): 13.7 % ID/g
- Drug uptake (Kidney [2]): 68.1 % ID/g
- Drug excretion (Liver [3]): Active
- Drug uptake (Lung): 2.9 % ID/g
- Ratio (Nucleic Acid [4]): 15.5
- Drug uptake (Thyroid gland [5]): 0 %ID
- Drug uptake (Thyroid gland [6]): 0.01 %ID
- Drug uptake (Spleen [7]): Active
- Drug uptake (LNCaP [8]): 7 % ID/g
- Drug uptake (LNCaP [9]): 4.2 % ID/g
- Drug uptake (Blood [10]): 0.5 % ID/g
- Drug uptake (LNCaP [11]): 9.5 % ID/g
- Drug uptake (Spleen [12]): 43.3 % ID/g
- Drug uptake (Kidney [13]): 88.8 % ID/g
- Drug uptake (Intestine [14]): 5.3 % ID/g
- Drug uptake (Heart [15]): 0.4 % ID/g
- Drug uptake (PC-3): 0.7 % ID/g
- Drug uptake (LNCaP [16]): 9.5 % ID/g
- Drug uptake (Heart [17]): 0.7 % ID/g
- Ratio (Nucleic Acid [18]): 11.1
- Drug uptake (Stomach): 0.7 %ID
- Drug uptake (Liver [19]): 4.5 % ID/g
- Drug uptake (Intestine [20]): 16.5 % ID/g
- Ratio (Nucleic Acid [21]): 1.6
- Drug uptake (Muscle tissue): 1.4 % ID/g
- Drug uptake (Blood [22]): 1.5 % ID/g
- Drug uptake (Spleen [23]): 16.1 % ID/g
Structure (SMILES): O=C(O)CC[C@H](NC(=O)N[C@@H](CSC1CC(=O)N(CCCC[C@H](NC(=O)CNC(=O)c2cccc([125I])c2)C(=O)O)C1=O)C(=O)O)C(=O)O (some centres not stated)
